Data taken from ChEMBL document CHEMBL4513216, “Probing the Open Global Health Chemical Diversity Library for Multistage-Active Starting Points for Next-Generation Antimalarials” (ACS Infect Dis, 2020).

Experiment: Toxicity liver stage against HepG2, at 10uM
Format: cell-based
Design: test concentration 10 uM, cell line HepG2-A16-CD81EGFP
Conditions: human, HepG2-A16-CD81EGFP cells; read-out: INHIBITION
Outline: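 Uninfected HepG2-A16-CD81EGFP cells, 3 × 10^3 per well, 1536-well, plated on prespotted compound at 10 μM final, parasite-free screening media added to match infected plates; puromycin 10 μM positive, DMSO 0.5% negative; run in parallel with 48 h PbLuc assay at 37 °C, 5% CO2; viability by CellTiter-Glo luminescence, normalized to controls.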

Row | SMILES | cytotoxicity at 10 µM [%]
1 | CN1CC(=O)N(c2ccccc2)CC12CCN(C(=O)c1cnccn1)C2 (stereo unspecified) | 9.91
2 | Cc1cc(-c2cnc(NC3CC3)nc2-c2ccc(C)o2)on1 | 2.26
3 | Cc1oc(C)c(C(=O)N2CCN(Cc3cscn3)CC2)c1C | -10.6
4 | Cc1occc1C(=O)N1CCC2(CCN(C(=O)c3cccnc3)C2)CC1 | -88.1
5 | Cc1ccc(-c2nc(CNCC3CN(C)CCO3)co2)cc1 (stereo unspecified) | -14.4
6 | CCOCCC(=O)NCC(C)c1ccsc1 (stereo unspecified) | 15.1
7 | Cc1cnn(CC2CCCN2C(=O)c2csc(C3CC3)n2)c1 (stereo unspecified) | -17.8
8 | O=c1c2sccc2ncn1CC(O)CN1CCOCC1 (stereo unspecified) | 7.27
9 | NC(=O)C1CCN(C(=O)NCc2ccc3c(c2)OCCO3)CC1 | -8.14
10 | O=C(NCCC1COc2ccccc2O1)c1ccc(-c2cn[nH]c2)nc1 (stereo unspecified) | 4.65
11 | O=C(NCC1(c2ccc(F)cc2)CC1)N1CCC2(CCOC2)C1 (stereo unspecified) | -6.72
12 | CO[C@H]1CCN(Cc2cnn(C)c2)[C@@H]2CN(Cc3ccncc3)C[C@H]12 | 2.29
13 | CCN(CC(=O)NC)C(=O)c1sc(Cc2ccccc2)nc1C | -6.37
14 | CCS(=O)(=O)N1CCc2ccc(=O)n(CC3CC3)c2CC1 | 7.95
15 | CC(NC(=O)Cn1cccn1)c1ccc2c(c1)OCCO2 (stereo unspecified) | -2.23
16 | O=c1n(CCSCCOc2ccc(Br)cc2)nc2ccccn12 | 10
17 | Cc1ccc(CN2CCOC3(COCCN(C(C)C)C3)C2)s1 (stereo unspecified) | -0.82
18 | CCC(CO)NCc1ccc(-c2ccccc2F)o1 (stereo unspecified) | -2.49
19 | O=C(c1ccoc1)N1CCCC2(CCC(=O)N2Cc2cccnc2)C1 (stereo unspecified) | -4.41
20 | Cn1cc(NC(=O)c2cccc3cccnc23)ccc1=O | -4.83
21 | Cc1nc(C(=O)N2CCCC2c2cncc(CN3CCCC3)n2)co1 (stereo unspecified) | 8.99
22 | CC(=O)N1CCN(C(=O)c2sccc2Br)CC1 | 6.83
23 | O=C(CN1CCOC(Cn2cccn2)C1)Nc1nccs1 (stereo unspecified) | 3.64

Row | SMILES | cytotoxicity at 10 µM [%]
24 | N#Cc1cn(C2CC2)c(=O)n(Cc2cc(-c3cccs3)on2)c1=O | 0.38
25 | CCN(Cc1ccoc1)C(=O)c1ccc(C)c(S(N)(=O)=O)c1 | -4.63
26 | CCc1ccc(O)c(C(=O)N2CCN(CC(=O)N(C)C)CC2)c1 | 2.8
27 | CN1C(=O)[C@@H]2CC[C@H]1CN(c1ncnc3ccsc13)C2 | 0.636
28 | CC(Nc1cccc2c1OCCO2)C(=O)Nc1ccc(S(N)(=O)=O)cc1 (stereo unspecified) | -3.93
29 | CN(C(=O)NCCN1CCOCC1)C1CCN(c2ccccc2)C1=O (stereo unspecified) | -11.6
30 | CSCCC(C)(O)CNS(=O)(=O)Cc1cccc(C)c1 (stereo unspecified) | 1.09
31 | COc1ccc(CNC(=O)Nc2ccc(=O)n(C)c2)cc1 | 1.92
32 | COC(=O)NCC(=O)N1CCC(c2nc3cc(F)ccc3[nH]2)CC1 | 3.67
33 | CC(c1cn2ncsc2n1)n1cc2[nH]cccc-2c1=O (stereo unspecified) | -3.74
34 | O=C(NC1(c2nnn(CC3CC3)n2)CCCC1)c1ccccc1 | 6.48
35 | Cn1ccnc1-c1noc(NCc2ccc3c(c2)OCCO3)n1 | -0.408
36 | NC(=O)c1cccc(NC(=O)CSc2ccc3c(c2)CCC3)c1 | 21.4
37 | CCN1CCC2(CN(C(=O)N(C)C)CC23CCN(CC2CC2)CC3)C1=O (stereo unspecified) | 0.199
38 | Cc1cc(Nc2ccc(F)cn2)cc(C2CCCN2)n1 (stereo unspecified) | 0.0453
39 | COc1cccc(S(=O)(=O)CCN2CCC3(CC2)OCCO3)c1 | 4.62
40 | Cc1cc(C)n(-c2cncc(NCCNC(=O)C3CCCC3)n2)n1 | 3.51
41 | CN(C)C(=O)c1ccc(C(C(=O)O)N(C)Cc2ccccc2Cl)cc1 (stereo unspecified) | -54.6
42 | Cc1ccc(CNc2cc3c(cc2Cl)NC(=O)CO3)cc1C | 0.651
43 | O=C(CN1CCC(c2ccnn2CCO)CC1)NC1CCCC1 | -6.64
44 | CC(=O)N1CC(=O)N(c2cnn(C)c2)CC12CCN(Cc1nccs1)C2 (stereo unspecified) | 6.03
45 | CN(C)S(=O)(=O)N(Cc1cscn1)c1ccccc1 | -3.91
46 | CC(c1ccco1)n1cc(-c2cc(CN3CCCC3)cs2)nn1 (stereo unspecified) | -23.6

Row | SMILES | cytotoxicity at 10 µM [%]
47 | O=C(O)c1ccc(C2CCCN(Cc3ccc(-c4cc[nH]n4)o3)C2)cc1 (stereo unspecified) | -2.43
48 | CN(C)Cc1ccc(C2CCCCN2C(=O)c2cccc(CO)n2)cc1 (stereo unspecified) | -16.9
49 | CC(NC(=O)NCCCn1cncn1)c1ccccc1F (stereo unspecified) | -13.3
50 | CC(C)(C)c1noc(OCC(=O)NCC(F)(F)F)n1 | 8.81
51 | O=C(Cc1ccccc1)NCCNS(=O)(=O)C1CCCCC1 | -1.95
52 | Cc1noc(C)c1CCCNC(=O)C1CCN(C(=O)C2CC2)CC1 | 1.23
53 | O=C1CC(N(C(=O)c2ccc(F)c(F)c2)C2CC2)C(=O)N1 (stereo unspecified) | 2.1
54 | CCN(C)C[C@@H]1CN(C(=O)c2cc(C(F)(F)F)n[nH]2)C[C@@H]1CO | -12.1
55 | Cc1nc(C2CCCN2Cc2nc(C)c(C)o2)no1 (stereo unspecified) | -2.53
56 | Cc1noc(C2(C)CCCN(C(=O)c3cccnc3)C2)n1 (stereo unspecified) | -13.4
57 | Cc1cn2c(n1)CCC(NC(=O)c1cc(Br)cn1C)C2 (stereo unspecified) | 3.18
58 | Cc1cc(-c2ccc(=O)n(C3CCN(S(=O)(=O)N(C)C)CC3)n2)c(C)o1 | 6.54
59 | CC(C(=O)Nc1nccs1)N1CCc2nn(C)c(=O)cc2C1 (stereo unspecified) | 9.17
60 | c1cc(CO[C@H]2CC[C@H]3[C@H]2OCCN3Cc2nccs2)ccn1 | -109
61 | COc1ccc(C(=O)CCc2nc(C3CC3)no2)cc1 | -2.31
62 | Cc1cn(CC(=O)Nc2cc(C(C)C)nn2C)cn1 | 5.44
63 | Cc1cccc2c(=O)n(C(C)Cc3cccnc3)cnc12 (stereo unspecified) | -13.5
64 | O=C(c1ccco1)N1CCN(Cc2nc(C3CC3)no2)CC1 | 5.21
65 | Cc1ccccc1N1CCN(C(=O)c2cnc(C3CC3)nc2)C(C)C1 (stereo unspecified) | 2.09
66 | O=C(c1ccc(-n2ccnc2)nn1)N1CCCC1CCc1ccccc1 (stereo unspecified) | 8.57
67 | c1coc(CNc2ncc3c(n2)C2(CCNC2)COC3)c1 (stereo unspecified) | 10.7
68 | Cc1cc(N2CCOCC(Cc3ccc4[nH]ccc4c3)C2)ncn1 (stereo unspecified) | -3.77
69 | Cc1noc(C)c1C(=O)N1CCSc2ccc(Cl)cc21 | -108

Row | SMILES | cytotoxicity at 10 µM [%]
70 | c1cnn(CC2CCCCN2Cc2nc(-c3ccsc3)no2)c1 (stereo unspecified) | -12.2
71 | CC(=O)N[C@@H]1CN(C(=O)c2cccc(C)c2)C[C@H]1O | -2.48
72 | Cn1cnn(Cc2ccccc2F)c1=O | -3.09
73 | Cc1ccsc1S(=O)(=O)N1CCc2c(c(C(=O)O)nn2CC2CC2)C1 | -0.714
74 | CCC1CN(CCC(=O)N(C)C)CCN1CCOC (stereo unspecified) | -6.34
75 | CCOc1ccc(SCCNS(=O)(=O)CC)cc1 | 2.71
76 | CC(C)CN1CC[C@@H]2[C@@H]1CCN2C(=O)N1CCCC1 | -1
77 | CC(C)NC(=O)[C@H](C)NC(=O)N1CCN(c2ccc(Cl)cc2)CC1 | 0.592
78 | COc1ccc2[nH]c3c(N(C)CC4OCCO4)ncnc3c2c1 | 36
79 | Cc1nn(C)c2cnn(C(C)C(=O)NCc3cccnc3)c12 (stereo unspecified) | 9.77
80 | N#Cc1ccc(CS(=O)(=O)NC(=O)c2ccc(C#N)cc2)cc1 | 5.47
81 | Cc1ccoc1C(=O)N1CC[C@@]2(C[C@H](NS(C)(=O)=O)CCO2)C1 | 7.43
82 | Cc1ccc(CNc2ccn(CCC(N)=O)n2)c(Br)c1 | -1.65
83 | O=S(=O)(c1cccs1)N1CC[C@H](O)[C@@H]1Cc1ccncc1 | 3.19
84 | Cc1cc(CNC(=O)CC2CCN(C(C)C)CC2)n(C)n1 | -1.77
85 | Cc1sc(C(=O)N(C)S(C)(=O)=O)cc1-c1ccc(F)cc1 | 0.269
86 | CS(=O)(=O)NC1CCc2c(ccc(=O)n2CC2CC2)C1 (stereo unspecified) | 4.84
87 | O=C(CCn1cncn1)NCC(c1ccco1)N1CCCC1 (stereo unspecified) | -3.62
88 | CC(Sc1nnc(C2CC2)n1CC(N)=O)c1ccc(F)cc1F (stereo unspecified) | -1.7
89 | COCCn1cc(NC(=O)NC(C)CCc2ccccc2)ccc1=O (stereo unspecified) | 3.4
90 | COCCN(C(=O)c1cc(-c2ccc(C)s2)[nH]n1)C1CC1 | 11.6
91 | O=C(NCC1CCOC1)c1cc(-c2cccc(Cl)c2)on1 (stereo unspecified) | -8.75
92 | CC(=O)N[C@@H]1CN(C(=O)c2cnccn2)C[C@H]1c1ccc(C)cc1 | 6.62

Row | SMILES | cytotoxicity at 10 µM [%]
93 | O=c1c2cnc(N3CCCCC3)nc2ccn1-c1ccccc1F | 2.77
94 | Cc1ccccc1C(=O)N1CC[C@@H](N(C)C)[C@@H]1Cc1cnn(C)c1 | -71
95 | O=S(=O)(c1cn[nH]c1)N1CCC(O)(CN2CCC(F)(F)CC2)C1 (stereo unspecified) | 5.92
96 | CC(C)OC(=O)N1C[C@@H]2CC[C@H]1CN(Cc1cccnc1)C2 | 0.189
97 | CCc1cccc(NS(=O)(=O)c2cc3c(c(C(=O)O)c2)OCCO3)c1 | 2.89
98 | Cc1nc(CCNC(=O)C2CC(=O)N(C(C)(C)C)C2)sc1Cl (stereo unspecified) | 16.8
99 | CN(Cc1ccc(C2CC(=O)Nc3n[nH]cc32)o1)S(C)(=O)=O (stereo unspecified) | -13.8
100 | COCCOc1ccccc1NC(C)C(=O)NC(=O)NC(C)(C)C (stereo unspecified) | 1.47
101 | Cc1ccc(CNCC2Cn3nnc(-c4cccc(F)c4)c3CO2)o1 (stereo unspecified) | -0.617
102 | COc1c(C)cnc(CN(C)C(=O)c2ccccn2)c1C | 0.22
103 | COCC(=O)N1C[C@H]2CNC[C@@]2(C(=O)NCc2snnc2C)C1 | 8.27
104 | CCOCCCNc1nc(CS(=O)(=O)c2ccccc2)cs1 | 9.75
105 | Cc1nn(C)c2nc(N3CCCCC3c3nccs3)sc12 (stereo unspecified) | 10.2
106 | CCOCC1CN(c2ccc(C)nn2)Cc2nn(CC)cc21 (stereo unspecified) | 11.5
107 | CCc1ncc(CN2CCN(CCOC)CC2)cn1 | -21.7
108 | Cc1ccc(CN2CC[C@@H]3[C@@H](CO[C@H]3CN3CCN(C)CC3)C2)s1 | 7.57
109 | Fc1cccc(CN2C[C@@H]3CN(c4ncccn4)C[C@@H]3C2)c1 | 6.81
110 | COc1cccc(C(=O)C2CCCN(c3nccc(N)n3)C2)c1 (stereo unspecified) | -1.82
111 | CC(C)N1CCN(CCn2cnc3c(F)cccc3c2=O)CC1 | 1.64
